Screening results: PubChem, Sanford-Burnham Center for Chemical Genomics
LMPTP block: blocks human LMPTP phosphatase. P24666. recombinant LMPTP-A, OMFP fluorogenic substrate, fluorescence intensity. inhibition, % at 20 µM. hit rate 0.22% among 360,000. AID 651560;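 active means compounds that cut the enzyme signal by at least half of the control window in the single-dose screen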;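 further: plate controls were DMSO wells with enzyme plus substrate for no effect and substrate without enzyme for full effect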
Target sequence (P24666 whole entry, looked up): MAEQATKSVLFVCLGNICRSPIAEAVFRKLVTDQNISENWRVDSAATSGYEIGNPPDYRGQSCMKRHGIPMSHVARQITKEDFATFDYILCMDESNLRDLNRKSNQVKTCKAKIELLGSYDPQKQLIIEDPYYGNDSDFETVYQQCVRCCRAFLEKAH
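Test system: LMPTP-A phosphatase enzyme. Amount: LMPTP-A at 0.625 nM final in the reaction. Reagent: OMFP substrate, 400 µM final. Times: 50 min at room temperature. Signal: endpoint fluorescence intensity from OMFP dephosphorylation. Read-out basis: % inhibition. Benchmarks: no-enzyme and uninhibited controls.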
DNMT1 block: inhibitors of human DNMT1; P26358; inhibition (reported as % activation of signal), % at 10 µM; AID 588458; DNMT1 molecular beacon, Hinp1I cleavage, fluorescence; hit rate 0.83% among 360,000; in the data active means inhibition above about 50%
Rpn11 block: inhibitors of human proteasome Rpn11 | O00487 | human 26S proteasome, Ub4-pepOG fluorescence polarization; 20S core pre-blocked with epoxomicin | inhibition, % at 20 µM | hit rate 0.59% among 360,000;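 active means inhibition at 20 µM, scaled to each plate's controls, above about 33%, limit read from the data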
Target sequence (O00487 whole entry, looked up): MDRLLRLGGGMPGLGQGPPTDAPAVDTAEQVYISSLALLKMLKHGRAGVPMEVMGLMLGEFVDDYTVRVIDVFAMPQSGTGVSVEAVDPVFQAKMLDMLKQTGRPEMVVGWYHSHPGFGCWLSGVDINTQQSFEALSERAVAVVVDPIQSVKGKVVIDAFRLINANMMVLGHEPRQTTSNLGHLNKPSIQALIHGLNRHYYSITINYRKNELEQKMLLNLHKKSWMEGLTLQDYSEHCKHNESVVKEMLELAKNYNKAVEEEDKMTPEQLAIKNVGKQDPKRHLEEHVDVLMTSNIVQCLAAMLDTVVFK
STEP block: blocks human striatal-enriched tyrosine phosphatase; P54829; recombinant STEP, OMFP fluorogenic substrate, fluorescence; inhibition, % at 20 µM; hit rate 0.25% among 360,000;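 active means inhibition at 20 µM, scaled per plate between control wells, above about 37%, limit read from the data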;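 further: 0% = DMSO with enzyme and substrate and 100% = substrate only without enzyme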
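Material: STEP (striatal-enriched tyrosine phosphatase) enzyme, cell-free; Compound dosing: 20 µM single dose in 1% DMSO; Technique: fluorescence read at 480 nm ex / 540 nm em; Times: reaction 20 min, ambient temperature; Medium: 50 mM Bis-Tris pH 6.0 with 2.5 mM DTT and 0.005% Tween 20; Also added: OMFP at 25 µM.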
Scp1 inh: blocks human Scp-1 phosphatase activity | Q9GZU7 | Recombinant Scp1, phosphopeptide, malachite green phosphate absorbance | inhibition, % at 20 µM | hit rate 0.88% among 340,000;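 active means inhibition above about 50% at 20 µM, limit read from the data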;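 further: plate controls were DMSO wells with enzyme for no effect and wells lacking enzyme for full effect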
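System: truncated SCP-1 phosphatase (76-261aa); medium: Tris acetate buffer pH 5.5 with MgCl2 and Tween-20; incubation: 45 min room-temperature reaction, 5 min colour, 30 min stabiliser; compound: single 20 µM dose, 1% DMSO; reagent: Phosphorylated 17-residue peptide substrate; read-out: % inhibition at 20 µM; technique: colorimetric free-phosphate detection, absorbance 630 nm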
* hit, by the source's call; / = no result shown. Rows were chosen to be rich in hits. Some 2% of all compounds tested hit in one or more screens of this group.

SMILES	LMPTP block	DNMT1 block	Rpn11 block	STEP block	Scp1 inh
CCCCCCc1cc2cc(-c3nnc(-c4ccccc4O)o3)c(=O)oc2cc1O	1	87*	/	-1	-8
N#CC1=C(N)OC2=C(C(=O)CC(c3ccco3)C2)C1c1ccc(OCc2c(F)cccc2Cl)cc1 (stereo unspecified)	65*	1	12	2	14
CC(Nc1nc(-c2ccccc2)nc2ccccc12)c1ccccc1 (stereo unspecified)	52*	-15	4	-3	0
COc1cccc(-c2cnc(C(O)c3ccc(Cl)cc3)[nH]2)c1 (stereo unspecified)	1	1	-2	6	/
COc1ccc(C(=O)COc2ccc(C)cc2NC(C)=O)cc1	0	0	-4	0	5
CCN1CCN(S(=O)(=O)Cc2ccccc2)CC1	-1	-1	6	0	3
Cc1ccccc1Nc1cc(C)c2c(O)cccc2n1	67*	0	-5	-1	-16
O=C(Nc1cccc([N+](=O)[O-])c1)c1cc2ccccc2cc1O	4	2	6	5	89*
CCCCN(C=O)c1c(CC)nc2ccc(C(=O)N(C)Cc3ccco3)cn12	-2	4	2	0	/
CC(CCC(C)C(C)(C)C)[C@@H]1CC[C@H]2C3C[C@H](OS(O)(=S)=S)[C@H]4C[C@H](OS(O)(=S)=S)[C@@H](OS(O)(=S)=S)C[C@]4(C)[C@H]3CC[C@]12C (stereo partly specified) (tested in a mixture with another compound)	81*	-167	133*	31	25
C=CCN1C(=O)/C(=C/c2ccc(OC(C)=O)c(OCC)c2[N+](=O)[O-])SC1=S	0	-22	79*	-2	-13
Cc1ccc(-c2nnn3c2nc(NC(C)C)c2ccccc23)cc1	6	8	-14	-1	-10
CCCNC(=O)C1(C)CCCN(C(=O)COc2ccc(C(C)(C)C)cc2)C1 (stereo unspecified)	-2	-2	1	-1	/
O=C(N/N=C/c1ccc2c(c1)OCO2)c1ccc2c(c1)OCCO2	0	1	-7	-1	-3
O=C(O)c1cc(O)c2c(c1)[C@H]([C@H]1c3cc(C(=O)O)cc(O)c3C(=O)c3c(O[C@@H]4O[C@H](CO)[C@@H](O)[C@H](O)[C@H]4O)cccc31)c1cccc(OC3O[C@H](CO)[C@@H](O)[C@H](O)[C@H]3O)c1C2=O (stereo partly specified)	94*	97*	21	98*	92*
CCOC(=O)[C@]12CCCC=C1N(CCc1ccc(OC)c(OC)c1)C(=O)[C@H](CC(=O)N1CCN(C(=O)C3CC3)CC1)C2	-2	/	/	/	/
CC(C)c1ccccc1NC(=S)NN(Cc1ccccc1)c1ccccc1	0	7	8	2	-9
N#CC1=C(c2ccc(-c3ccccc3)cc2)COC1=O	0	-6	40*	8	1
NC1(C#Cc2ccc3oc(=O)c(-n4cc(-c5ccsc5)nn4)cc3c2)CCCCC1	3	-7	44*	3	9
CCCCOCCCNC(=O)C[C@@H]1C[C@@]2(C(=O)OC)CCCCC=C2N(CCc2ccc(OC)c(OC)c2)C1=O	0	/	/	/	/
O=C(O)CCNc1cc(N2CCN(C(=O)c3ccco3)CC2)c2noc3c2c1C(=O)c1ccccc1-3	11	106*	/	41*	81*
CN(Cc1ccccc1)C(=O)C1(C)CCN1C(=O)Cc1ccc(Cl)cc1Cl (stereo unspecified)	1	0	-25	-2	/
O=C(O)C1Nc2c(C(=O)N3CCOCC3)cccc2C2C=CCC12 (stereo unspecified)	-2	107*	-11	10	51*
N#Cc1cc(Sc2ccccn2)c([N+](=O)[O-])cc1C#N	18	-2	57*	1	39
Cc1c(N=Nc2c(-c3ccc([N+](=O)[O-])cc3)[nH]n(C(N)=S)c2=O)cccc1[N+](=O)[O-]	71*	75*	17	82*	93*
SMILES	LMPTP block	DNMT1 block	Rpn11 block	STEP block	Scp1 inh
O=C(NCCCc1ccccc1)C1CC(=O)N(c2ccc3c(c2)OCCO3)C1 (stereo unspecified)	2	-8	4	2	-2
O=C(Cc1cccs1)Nc1nncs1	-1	9	3	-2	-2
O=C(Nc1cc2c(cc1Cl)OCCCO2)c1ccccc1	-3	-2	5	0	-8
COc1ccc(C2NN=C(c3c[nH]c4ccccc34)C2O)cc1 (stereo unspecified)	2	-28	94*	1	-4
NC(=O)CN1CCN(S(=O)(=O)c2ccc(Cl)cc2)CC1	0	-1	-5	6	-7
COc1ccccc1Cc1c(C2CCCCC2)nc2ccc(Br)cn12	1	3	-13	-2	/
